Results as given in ChEMBL document CHEMBL2176957, “Discovery of a novel noniminosugar acid α glucosidase chaperone series” (J Med Chem, 2012).
Converted amounts (≈) assume the structure as drawn. The source made the active and inactive calls. The rule behind the calls is not given here.

Key:
[1] = molecular target: T1, Lysosomal alpha-glucosidase (Homo sapiens, UniProt P10253); assay: Ratio of Kd for wild type recombinant NT-495 labelled GAA to IC50 for wild type recombinant GAA (unknown origin
[2] = molecular target: T1, Lysosomal alpha-glucosidase; assay: Increase in GAA activity in human wild type skin fibroblasts incubated for 5 days by fluorescence assay relative to vehicle-treated control
Method in brief: (§1)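 Fibroblasts seeded at 5,000 cells/well and treated 5 days, with media and compound renewed on day 3. Assayed directly or after PBS wash and 18 h or 40 h in compound-free medium. Cells were incubated 2 h at 37 °C in pH 4.0 citrate/phosphate buffer with 3 mM 4-MUG and acarbose, then stopped at pH 10. Background subtracted, normalized to vehicle (100%); triplicate, mean ±SD.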

Caco-2 [3] = assay: Efflux ratio from basolateral to apical side to apical to basolateral side of human Caco2 cells; format: ADME, cell-based
[4] = molecular target: T1, Lysosomal alpha-glucosidase; assay: Increase in GAA activity in human F2845 cells incubated for 5 days by fluorescence assay relative to vehicle-treated control; format: cell-based; method in brief: as §1
Caco-2 [5] = assay: Permeability from basolateral to apical side of human Caco2 cells
Caco-2 [6] = assay: Permeability from apical to basolateral side of human Caco2 cells
Liver = assay: Half life in mouse liver microsomes
[7] = Aqueous solubility in PBS buffer
[8] = molecular target: T1, Lysosomal alpha-glucosidase; assay: Increase in GAA activity in human F2845 cells incubated for 5 days followed by 18 to 40 hrs wash out by fluorescence assay relative to vehicle-treated control; format: cell-based; method in brief: as §1
[9] = molecular target: T1, Lysosomal alpha-glucosidase; assay: Increase in GAA activity in human wild type skin fibroblasts incubated for 5 days followed by 18 to 40 hrs wash out by fluorescence assay relative to vehicle-treated control; method in brief: as §1
[10] = Cytotoxicity in human F2845 cells assessed as cell viability at 1 to 5 uM after 5 days confocal laser-scanning microscopic analysis; format: cell-based; conditions: f2845, 120 h
Method in brief: (§2)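 Primary wild-type dermal fibroblasts and patient-derived Pompe fibroblasts (passage 7) grown on chamber slides and exposed to compound for 5 or 6 days. Viability judged from the cultures examined by immunostaining and confocal microscopy.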

[11] = Cytotoxicity in human wild type skin fibroblasts assessed as cell viability at 1 to 5 uM after 5 days by confocal laser-scanning microscopic analysis; conditions: skin fibroblast, 120 h; method in brief: as §2
[12] = molecular target: T1, Lysosomal alpha-glucosidase; assay: Increase in translocation of GAA to lysosomes in human F2845 cells at 1 to 5 uM after 5 days by confocal laser-scanning microscopic analysis; format: cell-based
Method in brief: (§3)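 Wild-type primary dermal fibroblasts or Pompe patient fibroblasts (F3248, F0833, F2845; low passage) treated with compound for 5 or 6 days. Fixed in 3% paraformaldehyde, permeabilized with 0.1% Triton X-100, blocked, stained with mouse anti-GAA (Alexa-488) and goat anti-cathepsin D (Alexa-555), DAPI counterstain. Confocal images taken at fixed laser settings; percentage of cells with lysosomal GAA co-localization scored.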

[13] = molecular target: T1, Lysosomal alpha-glucosidase; assay: Increase in translocation of GAA to lysosomes in human wild type skin fibroblasts at 1 to 5 uM after 5 days by confocal laser-scanning microscopic analysis; method in brief: as §3
[14] = Cytotoxicity in human F2845 cells at 10 to 20 uM after 6 days by confocal laser-scanning microscopic analysis; format: cell-based; conditions: f2845, 144 h; method in brief: as §2
[15] = Cytotoxicity in human wild type skin fibroblasts at 10 to 20 uM after 6 days by confocal laser-scanning microscopic analysis; conditions: skin fibroblast, 144 h; method in brief: as §2
[16] = molecular target: T1, Lysosomal alpha-glucosidase; assay: Binding affinity at wild type recombinant GAA assessed as rise in melting temperature of protein using SYPRO Orange dye by fluorescence assay
Method in brief: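 Thermal shift of recombinant wild-type GAA (1 μM) with SYPRO Orange (5×) in 50 mM citrate buffer pH 5.0 with 100 mM KCl, 10 mM NaCl, 1 mM MgCl2. Six-point compound series, 0.82–200 μM final, 2% DMSO, DMSO controls. Heated 20 to 95 °C at 4.8 °C/s; fluorescence ex 498/em 580 nm; Tm calculated from the melt curve.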

[17] = molecular target: T1, Lysosomal alpha-glucosidase; assay: Inhibition of wild type recombinant GAA preincubated for 5 mins measured after 45 mins using red-shifted dye by fluorescence assay; conditions: read-out: IC50
[18] = molecular target: T1, Lysosomal alpha-glucosidase; assay: Inhibition of wild type recombinant GAA preincubated for 5 mins measured after 45 mins using blue-shifted dye by fluorescence assay; conditions: read-out: IC50
[19] = molecular target: T1, Lysosomal alpha-glucosidase; assay: Binding affinity at wild type recombinant GAA assessed as thermostabilization of protein at 50 uM incubated at 66 degC for 60 mins
Method in brief: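 GAA incubated at 66 °C for 60 min with compound at 50 μM, compared with room-temperature incubation. Residual enzymatic activity read out and expressed as the ratio of heated to room-temperature activity; DMSO controls run in duplicate.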

[20] = molecular target: T1, Lysosomal alpha-glucosidase; assay: Inhibition of human recombinant GAA assessed as hydrolysis of bovine liver glycogen by Amplex red oxidase assay
Method in brief: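 Recombinant human GAA hydrolysing bovine liver glycogen as the native substrate. Released glucose was detected with an Amplex Red glucose oxidase coupled reaction, read as fluorescence on a plate reader.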

[21] = molecular target: T2, Lysosomal acid glucosylceramidase (Homo sapiens) (UniProt P04062); assay: Inhibition of glucocerebrosidase
T2 sequence (whole entry): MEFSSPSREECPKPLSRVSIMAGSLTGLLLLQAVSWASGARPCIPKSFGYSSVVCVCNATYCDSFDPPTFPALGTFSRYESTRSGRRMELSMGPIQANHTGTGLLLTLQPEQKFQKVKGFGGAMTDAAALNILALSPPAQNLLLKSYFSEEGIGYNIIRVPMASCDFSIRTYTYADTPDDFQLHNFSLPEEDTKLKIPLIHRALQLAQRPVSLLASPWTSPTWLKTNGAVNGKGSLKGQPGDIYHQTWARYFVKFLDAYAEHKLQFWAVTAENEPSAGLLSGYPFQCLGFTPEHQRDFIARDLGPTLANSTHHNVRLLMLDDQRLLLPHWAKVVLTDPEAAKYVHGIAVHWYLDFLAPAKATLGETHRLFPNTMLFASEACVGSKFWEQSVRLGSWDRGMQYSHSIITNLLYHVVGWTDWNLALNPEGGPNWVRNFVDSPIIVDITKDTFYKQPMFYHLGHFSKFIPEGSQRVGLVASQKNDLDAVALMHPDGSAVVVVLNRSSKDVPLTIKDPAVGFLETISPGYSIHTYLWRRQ

[22] = Inhibition of alpha-galactosidase

With CC(=O)c1ccc(N2CCN(S(=O)(=O)c3ccc4c(c3)CC(=O)N4)CC2)cc1 the Ratio [1] was 20, the Activity [2] was “Active” and the Ratio (Caco-2 [3]) was 1.9. For the same compound, the Activity [4] was “Active”, the Papp (Caco-2 [5]) was 27.1 ×10⁻⁶ cm/s and the Papp (Caco-2 [6]) was 14.6 ×10⁻⁶ cm/s. For the same compound, the t1/2 (Liver) was over 60 min, the solubility [7] was 7.9 µM (≈ 3.16 µg/mL) and the Activity [8] was “Active”. For the same compound, the Activity [9] was “Active”, the Activity [10] was “Non-toxic” and the Activity [11] was “Non-toxic”. The Activity [12] was “inactive”, the Activity [13] was “inactive” and the Activity [14] was “Toxic”. For the same compound, the Activity [15] was “Toxic”, the Activity [16] was “Active” and the IC50 [17] was 940 nM. The IC50 [18] was 750 nM, the Activity [19] was “Active” and the INH [20] was 330 nM. The inhibition [21] was “Active” and the inhibition [22] was “Active”.
